By pEC50 is commonly meant the EC50 on a negative log10 scale, so that one unit is a factor of ten. The pIC50 is the IC50 on a negative log10 scale, so that one unit is a factor of ten.

pEC50, pIC50: −log10 of the molar value.

The nature of data set [1]: Stability of the compound in human K562 cell lysates in lysis buffer assessed as parent compound remaining measured after 4 hrs. Format: ADME, subcellular. The following applies: k562, 4 h. The procedure, abridged: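 Compound incubated 4 h in K562 cell extract, 5 mg/mL in lysis buffer; percent parent remaining determined (n=2).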
Data set [2] is described as follows: Induction of interferon gamma production in human Vgamma9Vdelta2 T cells pretreated with K562 cells followed by compound washout and cocultured with Vgamma9Vdelta2 T cells and measured after 60 mins by ELISA. The following applies: Vgamma9Vdelta2 T cell. Format: functional, cell-based. The procedure, abridged:
(§1)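 K562 cells loaded with compound over a dose range for 15, 60 or 240 min, washed, then co-cultured with human Vγ9Vδ2 T cells.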
For orientation: An ELISA detects its analyte on a solid surface through an enzyme-linked reagent.

Data set [3] in a line: Induction of interferon gamma production in human Vgamma9Vdelta2 T cells pretreated with K562 cells followed by compound washout and cocultured with Vgamma9Vdelta2 T cells and measured after 15 mins by ELISA. It counts as functional, cell-based. Particulars: Vgamma9Vdelta2 T cell. In outline: as §1
Data set [4] in a line: Induction of interferon gamma production in human Vgamma9Vdelta2 T cells pretreated with K562 cells followed by compound washout and cocultured with Vgamma9Vdelta2 T cells and measured after 240 mins by ELISA. Particulars: Vgamma9Vdelta2 T cell. Format: functional, cell-based. In outline: as §1
In a further data set the test system is K562. Description: Cytotoxicity against human K562 cells assessed as inhibition of cell growth incubated for 72 hrs. It counts as functional, cell-based. The following applies: K562, 72 h.
Data set [5] is described as follows: Stability of the compound in 50% plasma (unknown origin) in PBS assessed as parent compound remaining measured after 24 hrs. It counts as ADME, cell-free. Particulars: unidentified. The procedure, abridged: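 Compound incubated 24 h in 50% plasma diluted in phosphate-buffered saline; percent parent remaining determined (n=2).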
Data set [6] can be described thus: Induction of Vgamma9Vdelta2 T cell proliferation in human peripheral blood. It counts as functional, cell-based.

Consider `C/C(=C\CCP(=O)(OCOC(=O)C(C)(C)C)OCOC(=O)C(C)(C)C)CO`, for which the Stability in data set [1] is given as 0%. Further, the pEC50 in data set [2] is 7.52; in data set [3], 7.37; in data set [4], 7.62. The negative logarithm of the IC50 (pIC50) in the data set with K562 was < 4.00.

In the case of `CCOC(=O)[C@H](C)NP(=O)(CCC=C(C)C)N[C@@H](C)C(=O)OCC`, the results for the Stability in data set [1] and in data set [5] were 31% and 70%, respectively.

Consider `CCOC(=O)CNP(=O)(CC/C=C(\C)CO)NCC(=O)OCC`, for which the Stability was found to be 57% in data set [1] and 82% in data set [5]. Besides, the negative-log EC50 (pEC50) in data set [2] is 5.14; in data set [3] it was 4.64; in data set [4], 5.80; in data set [6] it was 7.37. Besides, the pIC50 in the data set on K562 is < 4.00.

On to `COC(=O)[C@@H](NP(=O)(CCC=C(C)C)N[C@H](C(=O)OC)C(C)C)C(C)C`, for which the Stability in data set [1] was 85%; in data set [5], 99%.

Regarding `CC(C)=CCCP(=O)(N[C@@H](C)C(=O)OC(C)C)N[C@@H](C)C(=O)OC(C)C`, the Stability in data set [1] amounted to 79%; in data set [5], 90%.

For `CCOC(=O)CNP(=O)(CCC=C(C)C)NCC(=O)OCC`, the Stability came out at 86% in data set [1] and 82% in data set [5].

In the case of `COC(=O)[C@@H](NP(=O)(CC/C=C(\C)CO)N[C@H](C(=O)OC)C(C)C)C(C)C`, the Stability in data set [1] was found to be 74%; in data set [5], 86%. The pEC50 is 5.24 in data set [2], 4.85 in data set [3], 5.72 in data set [4] and 7.52 in data set [6]. Further, the pIC50 in the data set on K562 was 5.00.

For the compound `CCOC(=O)CNP(=O)(CC/C=C(\C)CO)Oc1ccccc1` (racemic), the Stability in data set [1] came to 86%. Besides, the pEC50 in data set [2] was 6.64; in data set [3], 5.82; in data set [4] it was 7.29. Further, in the data set on K562, the pIC50 is < 4.00.

These data come from ChEMBL document CHEMBL5143661, “Efficiency of bis-amidate phosphonate prodrugs” (Bioorg Med Chem Lett, 2022).
